The values below come from ChEMBL document CHEMBL2396536, “Curcuminoids block TGF-β signaling in human breast cancer cells and limit osteolysis in a murine model of breast cancer bone metastasis” (J Nat Prod, 2013).

Calls of active or inactive are those of the source. No cut-off for these calls is given here.

A word on the inhibition in vivo: it is how much of the control response was suppressed. The term IC50 denotes the concentration needed to halve the response being measured. A higher IC50 goes with a need for much substance.

Data set [1] relates to MDA-MB-231. The experiment in a line: Inhibition of osteolytic bone metastases in human MDA-MB-231 cells xenografted in athymic nude mouse left cardiac ventricle assessed as improvement in body weight at 25 to 50 mg/kg, ip administered every other day for 3 weeks measured on day 16 relative to vehicle-treated control. Type of data set: functional, organism-based. The following applies: Heart left ventricle. For orientation: A xenograft is tissue or cells of one species grown in another, often human tumour cells in immunodeficient mice.

Data set [2] relates to MDA-MB-231. Description: Inhibition of osteolytic bone metastases in human MDA-MB-231 cells xenografted in athymic nude mouse left cardiac ventricle assessed as improvement in host survival at 25 to 50 mg/kg, ip administered every other day for 3 weeks measured on day 16 relative to vehicle-treated control. The following applies: Heart left ventricle. The format is functional, organism-based. In short, it runs like this:
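Intracardiac MDA-MB-231 nude mice (n = 11/group) dosed ip every other day for 3 weeks. Survival shown by Kaplan–Meier and analyzed by logrank test with post-hoc logrank test for trend.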

Data set [3] relates to Mus musculus. The experiment in a line: Toxicity in human MDA-MB-231 cells xenografted athymic nude mouse left cardiac ventricle assessed as effect on alanine aminotransferase at 50 mg/kg, ip administered every other day for 3 weeks (reference value: 7.04 +/- 2.2 U/L). The format is organism-based, Heart. Also on record: dose 50 mg/kg, route intraperitoneal. The following applies: in vivo, 504 h.

Data set [4] has as its system Mus musculus. Description: Toxicity in human MDA-MB-231 cells xenografted athymic nude mouse left cardiac ventricle assessed as effect on alanine aminotransferase at 25 mg/kg, ip administered every other day for 3 weeks (reference value: 7.04 +/- 2.2 U/L). The following applies: in vivo, 504 h. Type of data set: organism-based, Heart. Also on record: dose 25 mg/kg, route intraperitoneal.

Data set [5] relates to Mus musculus. The experiment in a line: Toxicity in human MDA-MB-231 cells xenografted athymic nude mouse left cardiac ventricle assessed as effect on platelets at 50 mg/kg, ip administered every other day for 3 weeks (reference value: 513 +/- 54 K/uL). Type of data set: organism-based, Heart. Also on record: dose 50 mg/kg, route intraperitoneal. The following applies: in vivo, 504 h.

Data set [6] relates to Mus musculus. Description: Toxicity in human MDA-MB-231 cells xenografted athymic nude mouse left cardiac ventricle assessed as effect on platelets at 25 mg/kg, ip administered every other day for 3 weeks (reference value: 513 +/- 54 K/uL). Type of data set: organism-based, Heart. Also on record: dose 25 mg/kg, route intraperitoneal. The following applies: in vivo, 504 h.

For data set [7], the system named is Mus musculus. Description: Toxicity in human MDA-MB-231 cells xenografted athymic nude mouse left cardiac ventricle assessed as effect on hematocrit at 50 mg/kg, ip administered every other day for 3 weeks (reference value: 30.2 +/- 1.5%). Also on record: dose 50 mg/kg, route intraperitoneal. The format is organism-based, Heart. The following applies: in vivo, 504 h.

The subject of data set [8] is Mus musculus. Description: Toxicity in human MDA-MB-231 cells xenografted athymic nude mouse left cardiac ventricle assessed as effect on spleen weight at 50 mg/kg, ip administered every other day for 3 weeks (reference value: 0.134 +/- 0.02 gram). The following applies: in vivo, 504 h. Type of data set: organism-based. Also on record: dose 50 mg/kg, route intraperitoneal.

Data set [9] relates to Mus musculus. Description: Toxicity in human MDA-MB-231 cells xenografted athymic nude mouse left cardiac ventricle assessed as effect on liver weight at 25 mg/kg, ip administered every other day for 3 weeks (reference value: 1 +/- 0.10 gram). The following applies: in vivo, 504 h. Type of data set: organism-based, Heart. Also on record: dose 25 mg/kg, route intraperitoneal.

The subject of data set [10] is Mus musculus. The experiment in a line: Toxicity in human MDA-MB-231 cells xenografted athymic nude mouse left cardiac ventricle assessed as effect on bone-forming osteoblast cell at 25 to 50 mg/kg, ip administered every other day for 3 weeks. The format is organism-based, Heart. Also on record: dose 25-50 mg/kg, route intraperitoneal. The following applies: in vivo, 504 h.

Data set [11] concerns MDA-MB-231. The experiment in a line: Inhibition of osteolytic bone metastases in human MDA-MB-231 cells xenografted in athymic nude mouse left cardiac ventricle assessed as reduction of bone-tumor interface at 25 mg/kg, ip administered every other day for 3 weeks. Type of data set: functional. The following applies: MDA-MB-231, Heart left ventricle, 504 h, route intraperitoneal. In short, it runs like this:
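Intracardiac MDA-MB-231 model in nude mice, dosed ip every other day for 21 days. Mid-sagittal tibia and femur sections TRAP-stained. TRAP+ multinucleated (>3 nuclei) cells counted at 40x along the tumor-bone interface. Expressed as osteoclasts per mm of interface.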

The test system of data set [12] is MDA-MB-231. Description: Inhibition of osteolytic bone metastases in human MDA-MB-231 cells xenografted in athymic nude mouse left cardiac ventricle assessed as reduction in lytic bone lesion area at 25 to 50 mg/kg, ip administered every other day for 3 weeks measured on day 21 relative to control. Type of data set: functional, Heart left ventricle. The following applies: dose mg/kg 25-50; route intraperitoneal. In short, it runs like this:
(§1)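 Four-week female athymic nude mice inoculated with 1 × 10^5 MDA-MB-231 cells in 0.1 mL PBS into the left cardiac ventricle. Dosed ip at 25 or 50 mg/kg or vehicle every other day from day 1 for 21 days, n = 11/group. Lytic lesion area quantified on radiographs on days 12, 16 and 21. Two-way ANOVA with Bonferroni.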

Data set [13] has as its system MDA-MB-231. Description: Inhibition of osteolytic bone metastases in human MDA-MB-231 cells xenografted in athymic nude mouse left cardiac ventricle assessed as reduction in lytic bone lesion area at 25 to 50 mg/kg, ip administered every other day for 3 weeks measured on day 16 relative to control. The following applies: dose mg/kg 25-50; route intraperitoneal. Type of data set: functional, Heart left ventricle. In short, it runs like this:
as §1

In data set [14] the test system is MDA-MB-231. Description: Cytotoxicity against human MDA-MB-231 cells assessed as cell viability by MTT assay. Type of data set: cell-based. In outline:
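MDA-MB-231 plated at 5 × 10^4 cells/cm2 and held overnight in DMEM with 10% FBS at 37°C and 5% CO2. Pre-incubated 4 h with compound in 2% FBS DMEM, then medium refreshed with TGF-β1 (5 ng/mL) for 24 h. Cell number read by MTT reduction.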
For orientation: Tetrazolium dyes change colour on reduction, which living cells bring about.

The test system of data set [15] is MDA-MB-231. The experiment in a line: Inhibition of TGF-beta-induced PTHrP secretion in human MDA-MB-231 cells at 100 uM treated 4 hrs before TGF-beta challenge measured after 24 hrs by radioimmunoassay. The format is functional, cell-based. In outline:
(§2)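 MDA-MB-231 plated at 5 × 10^4 cells/cm2 and held overnight in DMEM with 10% FBS. Pre-treated 4 h with compound (0.1–100 μM in methods; 0.1–300 μM in legend) in 2% FBS, then recombinant human TGF-β1 (5 ng/mL) or medium alone for 24 h. PTHrP measured in conditioned media by radioimmunoassay, n = 4 wells/group. IC50 from four-parameter logistic fit.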

The subject of data set [16] is MDA-MB-231. Description: Inhibition of TGF-beta-induced PTHrP secretion in human MDA-MB-231 cells treated 4 hrs before TGF-beta challenge measured after 24 hrs by radioimmunoassay. The following applies: for minimal effective concentration: read-out: MEC. The format is functional, cell-based. In short, it runs like this: as §2
For data set [17], the system named is MDA-MB-231. Description: Inhibition of TGF-beta-induced Ets-1 expression in human MDA-MB-231 cells treated 12 hrs before TGF-beta challenge measured after 1 hr by Western blotting. Background: A western blot detects proteins with antibodies after separation by electrophoresis.
For data set [18], the system named is Mus musculus. Description: Effect on orthotopic tumor mass in human MDA-MB-231 cells xenografted athymic nude mouse mammary fat pad at 25 to 50 mg/kg, ip administered every other day for 3 weeks.
Data set [19] has as its system Mus musculus. Description: Toxicity in human MDA-MB-231 cells xenografted athymic nude mouse left cardiac ventricle assessed as effect on white blood cells at 50 mg/kg, ip administered every other day for 3 weeks (reference value: 5.84 +/- 1.3 K/uL). The following applies: in vivo, 504 h.
Data set [20] deals with Mus musculus. The experiment in a line: Toxicity in human MDA-MB-231 cells xenografted athymic nude mouse left cardiac ventricle assessed as effect on white blood cells at 25 mg/kg, ip administered every other day for 3 weeks (reference value: 5.84 +/- 1.3 K/uL). The following applies: in vivo, 504 h.

As for `O=C(/C=C/c1ccc(O)cc1)CC(=O)/C=C/c1ccc(O)cc1` [BISDEMETHOXYCURCUMIN], the outcome in the data set on MDA-MB-231 [1] and with MDA-MB-231 [2] was Active. In addition, the Activity is reported as 5.02 U/L in the data set with Mus musculus [3]; 7.13 U/L with Mus musculus [4]; 589 K/uL with Mus musculus [5]; 485 K/uL in the data set on Mus musculus [6]; 31.1% in the data set with Mus musculus [7]; 0.139 g in the data set on Mus musculus [8]. Also, the Activity in the data set on Mus musculus [9] is 0.987 g; in the data set with Mus musculus [10], “Non-toxic”; in the data set on Mus musculus [19] it was 6.83 K/uL; in the data set with Mus musculus [20], 4.69 K/uL. Also, the inhibition in vivo at 25 mg/kg in the data set on MDA-MB-231 [11] amounted to 53%. Moreover, the “inhibition (INH)” value with MDA-MB-231 [12] stood at 57%; with MDA-MB-231 [13] it was 51%. Besides, in the data set on MDA-MB-231 [14], the MTC came out at 82 µM. Also, the inhibition entry with MDA-MB-231 [15] and in the data set with MDA-MB-231 [17] was “Active” each time. The molecule also gave an IC50 in the data set on MDA-MB-231 [16] of 24 µM. Also, in the data set on MDA-MB-231 [16], the inhibition result is “Dose-dependent effect”. Besides, the minimal effective concentration with MDA-MB-231 [16] came out at 13 µM. Also, in the data set with Mus musculus [18], the outcome was inactive.
Turning to `COc1cc(/C=C/C(=O)CC(=O)/C=C/c2ccc(O)c(OC)c2)ccc1O` [CURCUMIN], the result in the data set on MDA-MB-231 [1] and in the data set with MDA-MB-231 [2] was Active. In addition, the Activity is on record as 5.02 U/L in the data set on Mus musculus [3]; 7.13 U/L in the data set on Mus musculus [4]; 589 K/uL with Mus musculus [5]; 485 K/uL with Mus musculus [6]; 31.1% with Mus musculus [7]; 0.139 g in the data set with Mus musculus [8]. The Activity in the data set with Mus musculus [9] was 0.987 g; with Mus musculus [10], “Non-toxic”; in the data set on Mus musculus [19], 6.83 K/uL; in the data set with Mus musculus [20], 4.69 K/uL. Also, the inhibition in vivo at 25 mg/kg with MDA-MB-231 [11] came out at 53%. For the same molecule, the “inhibition (INH)” value with MDA-MB-231 [12] is given as 57%; in the data set on MDA-MB-231 [13] it was 51%. Besides, the MTC in the data set on MDA-MB-231 [14] worked out at 82 µM. Further, the inhibition result in the data set with MDA-MB-231 [15] and with MDA-MB-231 [17] was “Active” each time. For the same molecule, half-maximal inhibition in the data set with MDA-MB-231 [16] (IC50) required 24 µM. The inhibition entry in the data set with MDA-MB-231 [16] was “Dose-dependent effect”. For the same molecule, the minimal effective concentration with MDA-MB-231 [16] turned out to be 13 µM. Moreover, the result with Mus musculus [18] was inactive.
As for `COc1cc(/C=C/C(O)=C/C(=O)/C=C/c2ccc(O)cc2)ccc1O` [DEMETHOXYCURCUMIN], the outcome in the data set with MDA-MB-231 [1] and with MDA-MB-231 [2] was Active. In addition, the Activity is on record as 5.02 U/L in the data set on Mus musculus [3]; 7.13 U/L in the data set on Mus musculus [4]; 589 K/uL in the data set on Mus musculus [5]; 485 K/uL in the data set on Mus musculus [6]; 31.1% in the data set with Mus musculus [7]; 0.139 g in the data set on Mus musculus [8]. For the same molecule, the Activity is recorded as 0.987 g with Mus musculus [9], “Non-toxic” with Mus musculus [10], 6.83 K/uL in the data set on Mus musculus [19] and 4.69 K/uL with Mus musculus [20]. Further, in the data set with MDA-MB-231 [11], the inhibition in vivo at 25 mg/kg came out at 53%. In addition, the “inhibition (INH)” value was 57% in the data set on MDA-MB-231 [12] and 51% with MDA-MB-231 [13]. Besides, the MTC with MDA-MB-231 [14] was 82 µM. Moreover, the inhibition result with MDA-MB-231 [15] and with MDA-MB-231 [17] was “Active” throughout. The same molecule gave a half-maximal inhibitory concentration (IC50) with MDA-MB-231 [16] of 24 µM. Further, the inhibition result with MDA-MB-231 [16] was “Dose-dependent effect”. The minimal effective concentration in the data set on MDA-MB-231 [16] came to 13 µM. Moreover, the outcome with Mus musculus [18] was inactive.
